{"source": "ChEMBL document CHEMBL2034884", "about": "“Synthesis, in vitro and in silico screening of ethyl 2-(6-substituted benzo[d]thiazol-2-ylamino)-2-oxoacetates as protein-tyrosine phosphatase 1B inhibitors” (Eur J Med Chem, 2012)", "key": {"[1]": {"target": "T1, Tyrosine-protein phosphatase non-receptor type 1 (Homo sapiens) (UniProt P18031)", "T1 sequence (whole entry)": "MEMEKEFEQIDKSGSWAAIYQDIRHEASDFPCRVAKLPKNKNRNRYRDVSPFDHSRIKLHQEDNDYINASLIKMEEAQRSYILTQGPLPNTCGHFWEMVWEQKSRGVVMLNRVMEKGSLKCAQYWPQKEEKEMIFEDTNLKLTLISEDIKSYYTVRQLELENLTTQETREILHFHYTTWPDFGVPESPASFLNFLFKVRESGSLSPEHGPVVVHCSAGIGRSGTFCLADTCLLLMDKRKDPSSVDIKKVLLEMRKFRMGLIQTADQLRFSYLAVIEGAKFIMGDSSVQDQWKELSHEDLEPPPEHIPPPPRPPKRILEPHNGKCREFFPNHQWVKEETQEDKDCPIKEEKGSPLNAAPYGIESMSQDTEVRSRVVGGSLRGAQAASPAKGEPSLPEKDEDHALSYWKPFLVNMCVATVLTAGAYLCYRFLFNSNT", "assay": "Reversible inhibition of human recombinant GST-tagged PTP1B expressed in Escherichia coli TB1 cells using p-NPP as substrate at 100 uM after 1 hr at 4 degC", "procedure,_shortened": "(§1)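 The enzyme, cleaved from GST, was preincubated for 1 h at 4 °C or 37 °C with 100 μM compound or a DMSO control. It was then diluted 400-fold into assay solution, and residual activity was measured at 37 °C with 5 mM p-NPP final, read at 400 nm. Triplicates, mean ± S.E.M.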"}, "[2]": {"target": "T1, Tyrosine-protein phosphatase non-receptor type 1 (Homo sapiens)", "assay": "Reversible inhibition of human recombinant GST-tagged PTP1B expressed in Escherichia coli TB1 cells using p-NPP as substrate at 100 uM after 1 hr at 37 degC", "procedure,_shortened": "as §1"}, "[3]": {"target": "T1, Tyrosine-protein phosphatase non-receptor type 1 (Homo sapiens)", "assay": "Slow binding inhibition of human recombinant GST-tagged PTP1B expressed in Escherichia coli TB1 cells using p-NPP as substrate", "procedure,_shortened": "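p-Nitrophenol release from p-NPP by PTP-1B was followed over time at 400 nm at several inhibitor concentrations, at 37 °C, pH 7.0. Progress curves were examined for linearity, with and without 30 min enzyme–inhibitor preincubation before the assay.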"}, "[4]": {"target": "T2, Tyrosine-protein phosphatase non-receptor type 1 (Homo sapiens, UniProt P18031)", "T2 sequence (P18031 whole entry)": "T1 sequence (whole entry)", "assay": "Mixed-type inhibition of human recombinant GST-tagged PTP1B expressed in Escherichia coli TB1 cells using p-NPP as substrate by double reciprocal plot analysis", "procedure,_shortened": "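Thrombin-cleaved, gel-filtered PTP-1B in pH 7.0 β,β-dimethylglutarate/EDTA/DTT buffer at 37 °C. Initial p-NPP hydrolysis rates were measured at eight substrate concentrations (0.5–40 mM) with increasing inhibitor concentrations. p-Nitrophenol was read at 400 nm, and Km/Vmax changes were analysed by double reciprocal plots.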"}, "[5]": {"target": "T2, Tyrosine-protein phosphatase non-receptor type 1", "assay": "Inhibition of human recombinant GST-tagged PTP1B expressed in Escherichia coli TB1 cells using p-NPP as substrate"}, "[6]": {"target": "T1, Tyrosine-protein phosphatase non-receptor type 1 (Homo sapiens)", "assay": "Inhibition of human recombinant GST-tagged PTP1B expressed in Escherichia coli TB1 cells using p-NPP as substrate at 40 uM", "procedure,_shortened": "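PTP-1B was cleaved from GST with thrombin and gel-filtered. Assay: 0.075 M β,β-dimethylglutarate buffer pH 7.0 with 1 mM EDTA and 1 mM DTT, 2.5 mM p-NPP, compound 40 μM final, DMSO control, 37 °C, 0.16 μg enzyme per 1 mL assay. Stopped with KOH; p-nitrophenol read at 400 nm. Residual activity is % of control, four assays, mean ± S.E.M.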"}, "[7]": {"system": "Rattus norvegicus", "assay": "Hypoglycemic activity in glucose-fed normoglycemic Wistar rat assessed as decrease in rise of blood glucose at 5 to 10 mg/kg, po single dose measured up to 4 hrs post dose by oral glucose tolerance test", "type": "functional, organism-based", "procedure,_shortened": "(§2)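 Male Wistar rats (200–250 g), fasted 18 h, n = 5 per group. Test agents were given orally as suspensions at the listed doses, with vehicle controls. A 2 g/kg glucose load was given by the same route 10 min later. Tail-tip blood was sampled at 0, 0.5, 1, 2, 3 and 4 h. Glucose was read by the glucose oxidase glucometer method.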"}, "[8]": {"system": "Rattus norvegicus", "assay": "Hypoglycemic activity in normoglycemic Wistar rat at 10 mg/kg, po administered as single dose measured up to 3 hrs post dose", "type": "functional, organism-based", "design": "dose 10 mg/kg", "procedure,_shortened": "(§3)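 Male Wistar rats (200–250 g), n = 5 per group, given a single oral/intragastric dose suspended in 5% Tween 80. Vehicle controls received 5% Tween 80. Caudal-vein blood was taken at 0, 1, 3, 5 and 7 h and glucose read with a glucose oxidase glucometer. Results are % glycemia change versus 0 h, mean ± S.E.M., ANOVA p < 0.05.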"}, "[9]": {"system": "Rattus norvegicus", "assay": "Hypoglycemic activity in normoglycemic Wistar rat at 100 mg/kg, po administered as single dose measured up to 3 hrs post dose", "type": "functional", "procedure,_shortened": "as §3"}, "[10]": {"system": "Rattus norvegicus", "assay": "Hypoglycemic activity in glucose fed normoglycemic Wistar rat assessed as decrease in rise of blood glucose at 100 mg/kg, po single dose measured up to 4 hrs post dose by oral glucose tolerance test", "type": "functional", "design": "scale not given: the % may be the effect or the level left", "procedure,_shortened": "as §2"}, "[11]": {"system": "Rattus norvegicus", "assay": "Hypoglycemic activity in glucose-fed normoglycemic Wistar rat assessed as decrease in rise of blood glucose at 4 mg/kg, po single dose measured up to 4 hrs post dose by oral glucose tolerance test", "type": "functional, organism-based", "design": "dose 4 mg/kg", "procedure,_shortened": "as §2"}, "[12]": {"system": "Rattus norvegicus", "assay": "Hypoglycemic activity in normoglycemic Wistar rat at 100 mg/kg, po administered as single dose measured up to 5 hrs post dose", "type": "functional", "procedure,_shortened": "as §3"}}, "note": "pIC50, pKi: −log10 of the molar value. Activity calls are given as the source filed them. The rule behind the calls is not given here.", "data": [{"smiles": "CCOC(=O)C(=O)Nc1nc2ccc(F)cc2s1", "values": [{"measurement": "inhibition", "setting": "[1]", "result": "Active"}, {"measurement": "inhibition", "setting": "[2]", "result": "Active"}, {"measurement": "inhibition", "setting": "[3]", "result": "inactive"}, {"measurement": "pKi", "setting": "[4]", "result": 5.10}, {"measurement": "pIC50", "setting": "[5]", "result": 5.06}]}, {"smiles": "CCOC(=O)C(=O)Nc1nc2ccc(S(C)(=O)=O)cc2s1", "values": [{"measurement": "inhibition", "setting": "[6]", "result": "inactive"}]}, {"smiles": "COc1ccc(Cl)cc1C(=O)NCCc1ccc(S(=O)(=O)NC(=O)NC2CCCCC2)cc1", "values": [{"measurement": "Activity", "setting": "[7]", "result": "Active"}, {"measurement": "Activity", "setting": "[8]", "result": "Active"}]}, {"smiles": "CCOC(=O)C(=O)Nc1nc2ccc(Cl)cc2s1", "values": [{"measurement": "inhibition", "setting": "[1]", "result": "Active"}, {"measurement": "inhibition", "setting": "[2]", "result": "Active"}, {"measurement": "inhibition", "setting": "[3]", "result": "inactive"}, {"measurement": "pKi", "setting": "[4]", "result": 5.10}, {"measurement": "Activity", "setting": "[9]", "result": 30, "unit": "%"}, {"measurement": "Activity", "setting": "[10]", "result": ">20", "unit": "%"}, {"measurement": "pIC50", "setting": "[5]", "result": 5.00}]}, {"smiles": "CCOC(=O)C(=O)Nc1nc2ccc(OCC)cc2s1", "values": [{"measurement": "inhibition", "setting": "[6]", "result": "inactive"}]}, {"smiles": "CCOC(=O)C(=O)Nc1nc2ccc([N+](=O)[O-])cc2s1", "values": [{"measurement": "inhibition", "setting": "[6]", "result": "inactive"}]}, {"smiles": "CCOc1cc(CC(=O)N[C@@H](CC(C)C)c2ccccc2N2CCCCC2)ccc1C(=O)O", "values": [{"measurement": "Activity", "setting": "[11]", "result": "Active"}]}, {"smiles": "CCOC(=O)C(=O)Nc1nc2ccc(OC)cc2s1", "values": [{"measurement": "inhibition", "setting": "[6]", "result": "inactive"}]}, {"smiles": "CCOC(=O)C(=O)Nc1nc2ccccc2s1", "values": [{"measurement": "inhibition", "setting": "[6]", "result": "inactive"}]}, {"smiles": "CCOC(=O)C(=O)Nc1nc2ccc(C)cc2s1", "values": [{"measurement": "inhibition", "setting": "[1]", "result": "Active"}, {"measurement": "inhibition", "setting": "[2]", "result": "Active"}, {"measurement": "inhibition", "setting": "[3]", "result": "inactive"}, {"measurement": "pKi", "setting": "[4]", "result": 5.21}, {"measurement": "Activity", "setting": "[12]", "result": 26, "unit": "%"}, {"measurement": "Activity", "setting": "[10]", "result": ">20", "unit": "%"}, {"measurement": "pIC50", "setting": "[5]", "result": 4.96}]}, {"smiles": "CCOC(=O)C(=O)Nc1nc2ccc(N)cc2s1", "values": [{"measurement": "inhibition", "setting": "[6]", "result": "inactive"}]}]}
